Measured values: ChEMBL document CHEMBL5653625, “P21-Activated Kinase Inhibitors FRAX486 and IPA3: Inhibition of Prostate Stromal Cell Growth and Effects on Smooth Muscle Contraction in the Human Prostate” (PLoS One, 2016)
Calls of active or inactive are those of the source. The rule behind the calls is not given here.

Columns and labels:
Homo sapiens [1] = species: Homo sapiens; assay: Inhibition of endothelin-2 induced prostate cancer patient derived human Prostate gland strips contraction assessed as reduction in KCl-induced contraction at 30 uM by organ-bath analysis; format: functional, tissue-based
How it was run: (§1)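 Human prostate strips (6 x 3 x 3 mm) in aerated (95% O2/5% CO2) Krebs-Henseleit, 37°C, pH 7.4, resting tone 4.9 mN after 45 min equilibration; reference contraction to 80 mM KCl, washout, then inhibitor or DMSO added before cumulative noradrenaline, phenylephrine or endothelin concentration-response curves or EFS frequency-response curves; tension expressed as % of KCl contraction.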

[2] = Cytotoxicity against human WPMY-1 cells assessed as reduction in cell viability at 1 to 10 uM incubated for 24 hrs by WST-8 assay; format: toxicity, cell-based; details: wpmy-1, 24 h, dose 1-10 µM
Homo sapiens [3] = species: Homo sapiens; assay: Inhibition of phenylephrine induced prostate cancer patient derived human Prostate gland strips contraction assessed as reduction in KCl-induced contraction at 30 uM by organ-bath analysis; format: functional, tissue-based; how it was run: as §1
WPMY-1 [4] = assay: Inhibition of actin filament organization in human WPMY-1 cells at 1 uM incubated for 24 hrs by FITC-coupled phalloidin staining based laser scanning microscopy; format: functional, cell-based
How it was run: (§2)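 Serum-starved WPMY-1 cells grown on chamber slides with inhibitor (1–10 µM) or DMSO for 24 h, then stained for F-actin with FITC-labeled phalloidin and imaged by laser scanning confocal microscopy; filament bundles, protrusions and cell shape judged visually against solvent controls; representative images from 5 independent experiments.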

[5] = Cytotoxicity against human WPMY-1 cells assessed as cell survival rate at 1 uM incubated for 24 hrs by WST-8 assay; format: toxicity, cell-based; details: read-out: Survival
How it was run: (§3)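 WPMY-1 human prostate stromal cells kept in RPMI 1640 with 10% FCS and 1% penicillin/streptomycin, 37°C, 5% CO2; switched to FCS-free medium before treatment. Seeded 20,000 cells/well, grown 24 h, then exposed to inhibitor or DMSO (1, 5, 10 µM) for 24, 48 or 72 h with separate controls per period. WST-8 (CCK-8) added, absorbance 450 nm after 2 h at 37°C; 5 independent experiments, means ±SEM.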

Homo sapiens [6] = species: Homo sapiens; assay: Inhibition of endothelin-1 induced prostate cancer patient derived human Prostate gland strips contraction assessed as reduction in KCl-induced contraction at 30 uM by organ-bath analysis; format: functional, tissue-based; how it was run: as §1
[7] = Inhibition of actin filament organization in human WPMY-1 cells assessed as rounded cell shape without protrusion at 5 to 10 uM incubated for 24 hrs by FITC-coupled phalloidin staining based laser scanning microscopy; format: functional; details: dose 5-10 µM; how it was run: as §2
Homo sapiens [8] = species: Homo sapiens; assay: Inhibition of endothelin-1 induced prostate cancer patient derived human Prostate gland strips contraction assessed as reduction in KCl-induced contraction at 10 uM by organ-bath analysis; format: functional, tissue-based; how it was run: as §1
[9] = Cytotoxicity against human WPMY-1 cells assessed as reduction in cell proliferation at 1 to 10 uM incubated for 24 hrs by EdU incorporation assay; format: toxicity, cell-based; parameters: scale not given: the % may be the effect or the level left; details: wpmy-1, 24 h, dose 1-10 µM
[10] = target: Serine/threonine-protein kinase PAK 2 (Homo sapiens, UniProt Q13177); assay: Inhibition of full length PAK2 (unknown origin) assessed s reduction in substrate phosphorylation using peptide as substrate by FRET based Z-LYTE kinase assay
Sequence of Serine/threonine-protein kinase PAK 2 (Q13177 whole entry): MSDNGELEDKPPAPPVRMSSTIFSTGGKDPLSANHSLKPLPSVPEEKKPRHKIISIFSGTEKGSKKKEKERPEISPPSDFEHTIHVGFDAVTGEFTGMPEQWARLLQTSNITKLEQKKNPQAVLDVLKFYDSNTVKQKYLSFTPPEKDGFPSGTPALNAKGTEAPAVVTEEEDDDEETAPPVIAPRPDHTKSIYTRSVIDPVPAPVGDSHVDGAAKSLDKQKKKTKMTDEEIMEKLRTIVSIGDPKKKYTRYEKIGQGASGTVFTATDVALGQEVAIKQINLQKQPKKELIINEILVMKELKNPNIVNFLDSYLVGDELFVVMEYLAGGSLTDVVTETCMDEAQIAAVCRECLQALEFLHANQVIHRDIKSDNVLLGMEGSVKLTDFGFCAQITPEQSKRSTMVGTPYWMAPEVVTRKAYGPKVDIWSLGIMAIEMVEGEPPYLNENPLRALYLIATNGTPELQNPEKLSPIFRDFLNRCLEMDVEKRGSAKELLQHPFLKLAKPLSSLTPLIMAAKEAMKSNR

[11] = target: Serine/threonine-protein kinase PAK 3 (Homo sapiens, UniProt O75914); assay: Inhibition of full length PAK3 (unknown origin) assessed s reduction in substrate phosphorylation using peptide as substrate by FRET based Z-LYTE kinase assay
Sequence of Serine/threonine-protein kinase PAK 3 (O75914 whole entry): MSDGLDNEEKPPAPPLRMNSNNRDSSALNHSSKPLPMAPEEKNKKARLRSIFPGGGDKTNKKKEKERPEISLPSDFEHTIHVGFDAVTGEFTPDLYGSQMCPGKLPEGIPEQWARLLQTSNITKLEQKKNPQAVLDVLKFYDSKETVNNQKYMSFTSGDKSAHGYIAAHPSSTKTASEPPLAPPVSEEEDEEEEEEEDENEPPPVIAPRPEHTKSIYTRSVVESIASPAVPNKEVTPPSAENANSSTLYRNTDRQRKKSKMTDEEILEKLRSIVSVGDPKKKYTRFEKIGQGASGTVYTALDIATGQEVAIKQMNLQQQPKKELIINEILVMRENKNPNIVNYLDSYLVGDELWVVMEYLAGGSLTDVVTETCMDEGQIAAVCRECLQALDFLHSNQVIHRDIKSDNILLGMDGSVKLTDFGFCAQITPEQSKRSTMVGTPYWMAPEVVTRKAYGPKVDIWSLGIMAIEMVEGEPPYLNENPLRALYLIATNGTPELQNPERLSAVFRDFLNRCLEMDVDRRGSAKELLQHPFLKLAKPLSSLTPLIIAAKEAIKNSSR

Homo sapiens [12] = species: Homo sapiens; assay: Inhibition of electric field stimulation induced prostate cancer patient derived human Prostate gland strips contraction assessed as reduction in KCl-induced contraction at 10 uM by organ-bath analysis; format: functional, tissue-based; how it was run: as §1
WPMY-1 [13] = assay: Inhibition of actin filament organization in human WPMY-1 cells assessed as degeneration of protrusions at 1 uM incubated for 24 hrs by FITC-coupled phalloidin staining based laser scanning microscopy; format: functional, cell-based; how it was run: as §2
Homo sapiens [14] = species: Homo sapiens; assay: Inhibition of noradrenaline induced prostate cancer patient derived human Prostate gland strips contraction assessed as reduction in KCl-induced contraction at 30 uM by organ-bath analysis; format: functional, tissue-based; how it was run: as §1
[15] = Cytotoxicity against human WPMY-1 cells assessed as reduction in cell viability at 1 to 10 uM incubated for 24 to 72 hrs by WST-8 assay; format: toxicity, cell-based; details: wpmy-1, 10 µM, TDE = time-dependent effect, dose lower 1 µM, time lower 24 hrs, dose upper 10 µM, time upper 72 hrs
WPMY-1 [16] = assay: Inhibition of actin filament organization in human WPMY-1 cells at 1 to 10 uM incubated for 24 hrs by FITC-coupled phalloidin staining based laser scanning microscopy; format: functional, cell-based; details: dose 1-10 µM; how it was run: as §2
WPMY-1 [17] = assay: Inhibition of actin filament organization in human WPMY-1 cells assessed as reduction in degree of actin polymerization at 1 uM incubated for 24 hrs by FITC-coupled phalloidin staining based laser scanning microscopy; format: functional, cell-based; how it was run: as §2
[18] = Cytotoxicity against human WPMY-1 cells assessed as cell survival rate at 5 to 10 uM incubated for 48 to 72 hrs by WST-8 assay; format: toxicity, cell-based; details: dose lower 5 µM, time lower 48 hrs, dose upper 10 µM, time upper 72 hrs, read-out: Survival; how it was run: as §3
[19] = Effect on DISC1 knockdown-elicited synaptic changes in rat cortical neurons assessed as prevention of spine size reduction preincubated for 60 mins followed by APV WD solution addition and measured after 20 mins by immunofluorescence analysis; format: functional, cell-based; details: cortical neurone
Homo sapiens [20] = species: Homo sapiens; assay: Inhibition of electric field stimulation induced prostate cancer patient derived human Prostate gland strips contraction assessed as reduction in KCl-induced contraction at 30 uM at 2 to 32 Hz frequency by organ-bath analysis; format: functional, tissue-based; how it was run: as §1
Homo sapiens [21] = species: Homo sapiens; assay: Inhibition of electric field stimulation induced prostate cancer patient derived human Prostate gland strips contraction assessed as reduction in KCl-induced contraction at 100 uM by organ-bath analysis; format: functional, tissue-based; how it was run: as §1
Homo sapiens [22] = species: Homo sapiens; assay: Inhibition of electric field stimulation induced prostate cancer patient derived human Prostate gland strips contraction assessed as reduction in KCl-induced contraction at 300 uM at 32 Hz frequency by organ-bath analysis; format: functional, tissue-based; how it was run: as §1
[23] = Cytotoxicity against human WPMY-1 cells assessed as cell survival rate at 1 uM incubated for 24 to 72 hrs by WST-8 assay; format: toxicity, cell-based; details: time 24-72 hrs, read-out: Survival; how it was run: as §3
[24] = Cytotoxicity against human WPMY-1 cells assessed as cell survival rate at 10 uM incubated for 48 to 72 hrs by WST-8 assay; format: toxicity, cell-based; details: time 48-72 hrs, read-out: Survival; how it was run: as §3
Homo sapiens [25] = species: Homo sapiens; assay: Inhibition of phenylephrine induced prostate cancer patient derived human Prostate gland strips contraction assessed as reduction in KCl-induced contraction at 300 uM by organ-bath analysis; format: functional, tissue-based; how it was run: as §1
Homo sapiens [26] = species: Homo sapiens; assay: Inhibition of noradrenaline induced prostate cancer patient derived human Prostate gland strips contraction assessed as reduction in KCl-induced contraction at 300 uM by organ-bath analysis; format: functional, tissue-based; how it was run: as §1

CCn1c(=O)c(-c2ccc(Cl)cc2Cl)cc2cnc(Nc3ccc(N4CCNCC4)c(F)c3)nc21
inhibition (Homo sapiens [1]): Active
Activity [2]: Dose-Dependent Effect
inhibition (Homo sapiens [3]): inactive
inhibition (WPMY-1 [4]): Active
viability at 24 h, 1 µM [5]: 55%
inhibition (Homo sapiens [6]): Active
inhibition (INH) [7]: 100%
inhibition (Homo sapiens [8]): inactive
Activity [9]: 45%
IC50 [10]: 10 nM
IC50 [11]: 10 nM
inhibition (Homo sapiens [12]): inactive
inhibition (WPMY-1 [13]): Active
inhibition (Homo sapiens [14]): inactive
Activity [15]: Tde
inhibition (WPMY-1 [16]): Dose-Dependent Effect
inhibition (WPMY-1 [17]): Active
viability at up to 10 µM [18]: 1%
EC50 [19]: 500 nM
inhibition (Homo sapiens [20]): Active

Oc1ccc2ccccc2c1SSc1c(O)ccc2ccccc12
Activity [2]: Dose-Dependent Effect
inhibition (WPMY-1 [4]): Active
inhibition (Homo sapiens [21]): inactive
inhibition (Homo sapiens [22]): Active
viability at 1 µM [23]: 55%
inhibition (INH) [7]: 100%
viability at 10 µM [24]: 1%
Activity [9]: 41%
inhibition (Homo sapiens [25]): inactive
inhibition (WPMY-1 [13]): Active
inhibition (Homo sapiens [26]): inactive
Activity [15]: Tde
inhibition (WPMY-1 [16]): Dose-Dependent Effect
inhibition (WPMY-1 [17]): Active
